According to ChEMBL document CHEMBL5329173, “Proline pre-conditioning of Jurkat cells improves recovery after cryopreservation” (RSC Med Chem, 2023):
Activity calls are given as the source filed them. No cut-off for these calls is given here.

What was measured:
Jurkat E6.1 [1] = assay: Cytotoxicity against human Jurkat E6.1 cells assessed as decrease in metabolic activity at 200 mM incubated for 24 hrs by resazurin assay; assay type: toxicity, cell-based; details: jurkat e6.1, 24 h, 200000 µM
Summary of the method: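 Cells were incubated 24 h at 37 °C in medium containing 200 mM additive, then readjusted to 1 × 10^6 cells per mL. They were resuspended in resazurin solution made in additive-free complete medium and incubated 3 or 4 h at 37 °C. Fluorescence was read at 590/35 nm emission and expressed as % of untreated control. Mean ± SD, at least three independent experiments.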

Jurkat E6.1 [2] = assay: (§1) Effect of compound on cryopreserved human Jurkat E6.1 cells recovery assessed as increase in post-thaw cell recovery at 200 mM preincubated for 24 hrs followed by media replacement and cryopreserved at -1 degreeC/min to -80 degreeC/min and measured after 24 hrs post-thaw by trypan blue exclusion method (Rvb=63 %); assay type: functional
Summary of the method: (§2)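 Cells were pre-incubated 24 h in medium with amino acid at the stated density, then the medium was replaced with fresh additive-free medium. Cells were adjusted to 1 × 10^6 cells per mL and held 10 min at room temperature in medium with 5% DMSO. They were cooled at −1 °C min−1 to −80 °C and stored ≥24 h. Thawing was 5 min in a 37 °C water bath, followed by culture at 37 °C, 5% CO2. Recovery relative to pre-freeze count was determined by trypan blue exclusion.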

Jurkat E6.1 [3] = assay: as §1, with “cell recovery at 0.5 millions/ml cell density at 200” for “cell recovery at 200”, “exclusion method” for “exclusion method (Rvb=63 %)”; assay type: functional; summary of the method: as §2
Jurkat E6.1 [4] = assay: as §1, with “cell recovery at 0.8 millions/ml cell density at 200” for “cell recovery at 200”, “exclusion method” for “exclusion method (Rvb=63 %)”; assay type: functional, cell-based; summary of the method: as §2
[5] = Cytotoxicity against human Jurkat E6.1 cells assessed as cell growth inhibition at 200 mM incubated for 24 hrs by trypan blue exclusion method relative to control; assay type: toxicity, cell-based; details: read-out: Activity
Summary of the method: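 Amino acid additives dissolved in complete Advanced RPMI 1640 (base medium contains 0.17 mM L-proline, 0.10 mM L-alanine) and sterile filtered. Jurkat cells seeded at 1 × 10^6 mL−1 and held 24 h at 37 °C, 5% CO2 without freezing. Counts taken every 4 h, with live/dead scored by trypan blue exclusion on an automated counter. Growth and viability were compared with additive-free medium; mean ± SD of independent experiments.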

[6] = Cytotoxicity against human Jurkat E6.1 cells assessed as cell growth inhibition at 100 mM incubated for 24 hrs by trypan blue exclusion method relative to control

Row | SMILES | Activity (Jurkat E6.1 [1]) | Activity (Jurkat E6.1 [2]) [%] | Activity (Jurkat E6.1 [3]) [%] | Activity (Jurkat E6.1 [4]) | inhibition at 24 h, 200000 µM [5] [%] | inhibition at 24 h, 100000 µM [6] [%]
1 | C[C@H](N)C(=O)O [ALANINE] | Non-Toxic | 49 | 83 | Active | 72 | –
2 | O=C(O)[C@H]1CCCN1 [D-PROLINE] | Toxic | 52 | – | – | 107 | –
3 | O=C(O)[C@@H]1CCCN1 [PROLINE] | Non-Toxic | 70 | 77 | Active | 46 | 34
